# Shown are actives, neighbours in structure and some others; about 2.3% of the full set was active somewhere.
# TRPC6 inhibitor: inhibitors of mouse TRPC6 channel. AID 2553. B-score at 10 µM. HEK293-TRPC6, membrane potential dye, ACh-evoked depolarization; active compounds read low. Q61143. 310,000 compounds, 1.1% hits;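 active = B-score under library mean minus 3 SD, initial fluorescence not abnormally high, positive integrated signal ratio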;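 note: B-score derived from integrated fluorescence ratio over the kinetic read; more negative B-score means stronger inhibition of depolarization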
# TRPC6 act: mouse TRPC6 channel activation. Q61143. HEK293-TRPC6 membrane potential dye fluorescence; active compounds read high. B-score at 10 µM. 310,000 compounds, 0.13% hits. AID 2550;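 active = B-score of the integrated fluorescence ratio above library mean plus 3 SD, and starting fluorescence ratio within library mean plus 5 SD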;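 note: higher score means more depolarization so channel activation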
# TRPC4 act: opens the mouse TRPC4 cation channel; Q9QUQ5; HEK293 TRPC4beta/mu-opioid, Fluo4 calcium fluorescence; active compounds read high; B-score at 10 µM; 310,000 compounds, 0.49% hits; AID 2237;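 active = B-score above 5 SD of library B-scores, and initial fluorescence ratio not above library mean plus 5 SD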;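 note: positive B-score marks a calcium rise read as TRPC4 activation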
#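 Assay system: HEK293 stable line with TRPC4beta plus mu-opioid receptor. Times: dye 45 min RT, read 110 s. Measured by: kinetic Fluo4 calcium fluorescence. Measure: B score of integrated ratio. Controls: assay buffer as low control, maximal DAMGO as high control.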
# TRPC4 potent: allosterically enhances the mouse TRPC4 cation channel; Q9QUQ5; HEK293 TRPC4beta/mu-opioid, DAMGO EC20, Fluo-4 Ca2+ flux; active compounds read high; B-score at 10 µM; 310,000 compounds, 0.42% hits; AID 2227;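 active = B-score of calcium response area above 5 SD of library B-scores, with initial fluorescence ratio within 5 SD of library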;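 note: B-score of integrated fluorescence ratio over time as area under calcium response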
# TRPC4 block: inhibitors of mouse TRPC4 channel; B-score at 10 µM; Q9QUQ5; AID 2247; HEK293 TRPC4beta/mu-opioid, DAMGO-evoked Fluo4 calcium flux; active compounds read low; 300,000 compounds, 0.39% hits;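 active = B-score over 3 SD under the library average, no early fluorescence shift, positive overall ratio signal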
#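 Material: HEK293 cells with stable TRPC4beta plus mu-opioid receptor expression; probe or stimulus: DAMGO in two steps, submaximal then maximal; technique: Fluo4 calcium fluorescence by kinetic imaging, 5 s 1 Hz baseline; measure: integrated fluorescence ratio relative to baseline, converted to per-well B score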
# * hit, by the source's call; i = inactive; . = no result shown.
SMILES,TRPC6 inhibitor,TRPC6 act,TRPC4 act,TRPC4 potent,TRPC4 block
COC(=O)c1sccc1NC(=S)N1CCN(C)CC1,i,i,50*,i,i
O=C(Cc1cccc(C(F)(F)F)c1)NCc1ccc(Cl)cc1,i,i,i,i,i
COC(=O)CSc1nnc2n(-c3ccc(OC)cc3)c(=O)c3c4c(sc3n12)CCCCC4,i,i,i,i,-7*
O=Cc1cccc2ccc3cccc(C(=O)O)c3c12,i,i,i,i,i
O=c1cc(-c2ccccc2Cl)oc2c(NS(=O)(=O)c3cc(Cl)cc(Cl)c3O)ccc(O)c12,i,i,120*,i,.
Cc1cc(N2CCCCCC2)nc2ccc(F)cc12,i,i,i,i,-6*
CN(C)C(CNC(=O)C1CCN(S(=O)(=O)c2cccc(C(F)(F)F)c2)CC1)c1ccccc1 (stereo not given),i,i,48*,i,-8*
COc1ccc(F)cc1S(=O)(=O)NCCCn1ccnc1,i,i,i,i,i
CC1(c2ccc(OC(F)F)cc2)NC(=O)N(CC(=O)Nc2cccnc2Cl)C1=O (stereo not given),i,i,62*,i,i
O=C(CCSCc1cccc(F)c1)NCCc1ccccc1,i,i,i,i,i
Clc1ccc(-c2csc3ncnc(NCCN4CCOCC4)c23)cc1,i,i,i,i,-5*
CC1=C(C(=O)OC(C)C)C(c2cn(-c3ccccc3)nc2-c2cccs2)NC(=O)N1 (stereo not given),i,i,i,13*,i
O=C(CC(=O)Nc1cc(Cl)ccc1Cl)Nc1cc(Cl)ccc1Cl,i,i,i,i,i
Cc1ccc(/C=N/NC(=O)C2COc3ccccc3O2)s1 (stereo not given),i,i,i,76*,i
Cc1cccn2c(=O)c3cc(C(=O)NCC4CCCO4)c(=N)n(C4CCCCC4)c3nc12 (stereo not given),i,i,i,i,i
CCCn1c(=O)c(C(=O)NCC2CCCO2)c(O)c2ccccc21 (stereo not given),i,i,i,16*,i
COc1cccc(CN2CCC(C(=O)N3CCN(c4ccccc4F)CC3)CC2)c1OC,i,i,i,i,i
C/C(CC(=O)N(C(C)C)C(C)C)=N\NC(=O)COc1ccc(Cl)cc1Cl,i,i,i,i,-6*
CN1CCCC(OC(=O)c2cccc(Cl)c2)C1 (stereo not given),i,i,45*,12*,i
O=C(CCc1ccccc1)NNC(=S)NC(=O)c1ccc(Cl)cc1,i,i,211*,i,i
CCN(CC)CCNC(=S)Nc1ccc2nc3n(c(=O)c2c1)CCCCC3,i,i,i,i,i
C=CCN1CN(S(=O)(=O)c2cccc(Cl)c2)c2nc3ccccc3nc21,i,i,i,i,i
c1ccc2c(N3CCCCC3)nc(N3CCOCC3)nc2c1,i,i,i,i,-9*
CC(=O)Nc1cc2nc(C)n(Cc3ccccc3[N+](=O)[O-])c2nc1C,i,i,i,i,i
COc1ccc(Cn2c(=N)c(C(=O)NC3CCCCC3)cc3c(=O)n4ccccc4nc32)cc1,i,i,i,i,i
SMILES,TRPC6 inhibitor,TRPC6 act,TRPC4 act,TRPC4 potent,TRPC4 block
Cc1cccc(CC(Cc2nc3ccccc3[nH]2)c2nc3ccccc3[nH]2)c1 (stereo not given),i,i,i,i,i
CC(=O)n1cc([C@H]2C=C(C(=O)NCc3ccccc3)O[C@@H](OCc3ccc(CO)cc3)C2)c2ccccc21,i,i,244*,i,i
COc1ccc([N+](=O)[O-])cc1Nc1c2ccccc2nc2ccccc12,i,i,i,i,i
Fc1ccc(CNCCC(Cc2ccccc2)c2ccco2)cc1 (stereo not given),i,i,i,i,i
Cc1cc(Br)cc(C)c1OCCCCN(C)C,i,i,i,35*,i
Cc1cc(C(=O)Nc2ccccc2N2CCCCC2)no1,i,i,i,i,i
Cc1ccc(N/C(N)=N/c2nc3c(c(=O)[nH]2)CCCC3)c(C)c1,i,i,i,i,i
N=c1n(CCO)c2ccccc2n1Cc1ccc(Cl)cc1,i,i,i,i,-6*
NC(=O)c1ccc(Oc2ccc3c(c2)CCC3)c([N+](=O)[O-])c1,i,i,i,24*,i
CCN(CC)CCN1C(=O)C2C(C(=O)Nc3cc(C)cc(C)c3)C3C=CC2(O3)C1C(=O)NC1CCCCC1 (stereo not given),i,i,47*,i,i
CC(OC(=O)Cc1n[nH]c(=O)c2ccccc12)C(=O)Nc1cccc([N+](=O)[O-])c1 (stereo not given),i,i,i,11*,i
CC(C)CCn1c(N2CCN(c3cccc(Cl)c3)CC2)nc2c1c(=O)[nH]c(=O)n2C,i,i,i,16*,i
CCN(c1ccccc1)S(=O)(=O)c1ccc(OC)c(NC(=O)CCc2nc3ccccc3c(=O)[nH]2)c1,i,i,i,i,i
S=C(Nc1ccccc1)Nc1cc(Cl)ccc1Oc1ccccc1,i,i,i,i,-6*
CC(C)(C)C(=O)N1CCN(c2ccc([N+](=O)[O-])cc2-n2cccc2)CC1,i,i,i,16*,i
O=S(=O)(Nc1cc2nc3ccccc3nc2n1Cc1ccccc1)c1ccc(Cl)cc1,i,26*,i,i,i
O=C1c2ccc(Oc3ccc4c(c3)C(=O)N(CCCO)C4=O)cc2C(=O)N1CCCO,i,i,71*,i,i
O=C(Cc1cccs1)Nc1nc(-c2ccc(F)cc2F)cs1,i,i,i,85*,i
COC(=O)c1cc(OC)c(OC)cc1N1C(=O)CC(C)(C)CC1=O,i,i,i,i,i
COc1ccc(CN(C)C(=O)c2cccc(NS(=O)(=O)c3ccccc3)c2)cc1F,i,i,i,i,i
O=C(NC1CCCCC1)C(c1cccnc1)N(C(=O)c1csnn1)c1ccc(F)cc1 (stereo not given),i,i,i,i,i
CCc1nc2ccccc2n1Cc1ccccc1OC,i,i,i,i,-5*
COc1ccc(C2N(Cc3ccccc3)CC(=O)N2/N=C(\C)c2ccccc2)cc1 (stereo not given),i,i,i,i,i
CN(C)c1ccc([N+](=O)[O-])cc1C(=O)NCC(c1ccco1)N(C)C (stereo not given),i,i,i,i,-5*

# Source: PubChem
